Screening results: PubChem, several laboratories
Compounds with a hit are over-represented: about 4.1% of the library has one in this group of screens.
MPTP inh = mitochondrial permeability transition pore inhibitors, primary screen, biochemical, isolated mouse mitochondria, absorbance | Ca2+ swelling absorbance, 30 min | inhibition, % at 10 µM | 360,000 tested, 1.4% active | AID 602449, 2012;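 active = inhibition of 50% or more, scaled per plate between neutral and stimulator controls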;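 also: 0% = DMSO wells given calcium and 100% = 1 mM EGTA wells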
MC4R ag barr = MC4R agonists recruiting beta-arrestin, primary screen, cell-based, luminescence, agonist arm of biased-ligand search; activation, % at 8.9 µM; U2OS MC4R beta-arrestin complementation; percent of melanotan II response, DMSO zero; Melanocortin receptor 4 (Homo sapiens), P32245; AID 540308, 2011; 360,000 tested, 0.98% active;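 active = activation above a per-plate cutoff, the mean activation of sample wells on that plate plus 3 SD, cut at about 8% in these data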
Target sequence (P32245 whole entry, looked up): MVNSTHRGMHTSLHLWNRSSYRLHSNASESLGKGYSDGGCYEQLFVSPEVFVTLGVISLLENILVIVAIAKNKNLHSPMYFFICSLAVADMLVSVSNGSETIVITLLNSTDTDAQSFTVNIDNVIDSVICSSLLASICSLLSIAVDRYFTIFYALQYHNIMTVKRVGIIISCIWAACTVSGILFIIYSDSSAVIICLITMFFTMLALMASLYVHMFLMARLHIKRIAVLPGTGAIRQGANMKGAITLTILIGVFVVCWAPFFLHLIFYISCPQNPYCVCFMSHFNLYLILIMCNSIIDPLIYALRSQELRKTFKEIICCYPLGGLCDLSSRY
SMARCA2 act = SMARCA2 (BRM) function activators, primary screen, cell-based, luminescence, high throughput; MG213 cells, MMTV-luciferase reporter, dexamethasone, overnight; activation, % at 9.1 µM; 370,000 tested, 1% active; AID 652017, 2013; in the data active = activation above about 7.8%;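 also: 0% = vehicle wells and 100% = reference activator wells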
ATG4B inh = ATG4B protease inhibitors, primary screen, biochemical, fluorescence, uHTS; AID 504462, 2011; inhibition, % at 8.33 µM; ATG4B cleavage of LC3-PLA2, NBD-HPC fluorescence, 1 h; 340,000 tested, 0.51% active; in the data active = inhibition above about 40%
MC4R antag cAMP = MC4R antagonists of cAMP signaling, primary screen, cell-based, TR-FRET, antagonist arm of biased-ligand search; AID 540295, 2011; inhibition, % at 6.5 µM; 360,000 tested, 0.48% active; MC4R-expressing cells, MTII-stimulated cAMP, LANCE TR-FRET;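 active = inhibition above its plate's cutoff, the mean of tested wells on that plate plus 3 SD, cut at about 29% in these data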;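 also: 0% = Melanotan II alone and 100% = Melanotan II plus saturating MCL0020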
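system = U2OS cells with stable human MC4R expression | also added = Melanotan II challenge after compound preincubation | dosing = one concentration, 6.5 µM nominal | incubation = compound 30 min, challenge 1 h, detection 1 h | measured by = TR-FRET with Eu-cAMP and labeled anti-cAMP, 671 nm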
SMARCA2 act conf = SMARCA2 (BRM) function activators, confirmation, cell-based, luminescence, triplicate; MG213 cells, MMTV-luciferase with dexamethasone, overnight; MG213 cells expressing E1A, Rb sequestered; DMSO wells 0%, reference activator 100%; 3,500 tested, 30% active; activation, % at 9.1 µM; shares compounds with SMARCA2 act;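 active = activation above its plate's cutoff, the mean activation of tested wells plus 3 SD, cut at about 7.9% in these data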
VP16 Luc act = GAL4-VP16 luciferase reporter activation, counter-screen for SMARCA2 (BRM) activator project, cell-based, pG5luc, luminescence, high throughput | activation, % at 9.1 µM | 3,500 tested, 41% active | HEK293 GAL4-VP16 pG5luc reporter; scaled: DMSO wells 0%, SAHA wells 100% | shares compounds with SMARCA2 act | AID 686939, 2013;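 active = activation above the solvent-only control well mean plus 3 SD, averaged across control plates, cut at about 5.2% in these data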
* hit, by the source's call; . = not tested or not shown.

SMILES	MPTP inh	MC4R ag barr	SMARCA2 act	ATG4B inh	MC4R antag cAMP	SMARCA2 act conf	VP16 Luc act
CCOC(=O)c1sc(=S)n(C)c1NC(=O)c1ccccc1	2	-1	7	-6	14	.	.
COc1cccc(Nc2nc(-c3cccnc3)cs2)c1	1	-1	11*	-5	2	13*	6.6*
CC(=O)NCc1ccc(OCCCN2CCC(C(O)(c3ccccc3)c3ccccc3)CC2)cc1	.	.	-4	.	.	.	.
CC1c2[nH]c3ccccc3c2CCN1C(=O)Nc1ccccc1 (stereo unspecified)	-1	1	2	-7	-9	.	.
O=C(CC(=O)c1cccs1)c1ccncc1	-5	-3	10*	-5	-5	2	4
COCCNC(=O)CN1CCCCCC1	0	-2	8.3*	-4	2	2	1
Cc1ccc(-c2cc(C(=O)NCc3cnn(C)c3C)c3cc(Br)ccc3n2)cc1	-1	7	-2	-2	7	.	.
COc1cc(/C=N/NC(=O)c2nonc2C)ccc1O	0	0	9.4*	3	11	6	0
O=C(Nc1ccc2oc(-c3ccccc3)nc2c1)C1CCCO1 (stereo unspecified)	-8	-1	5	-6	5	.	.
CN(C)C(=S)Nc1cccc(C(F)(F)F)c1	6	-1	5	1	1	.	.
COc1ccc(/C=N/Nc2ccc(C(=O)O)cc2)cc1Br	0	-3	8	7	-9	.	.
CSc1nnc(-c2sccc2-n2cccc2)o1	-2	-4	1	-5	14	.	.
COC(=O)C1=C(C)N(Cc2cccc(C(F)(F)F)c2)C(=NCc2ccc3c(c2)OCO3)NC1c1ccc(Cl)cc1 (stereo unspecified)	.	.	-2	.	.	.	.
COC(=O)[C@]12C[C@H](CC(=O)NCc3ccc(OC)c(OC)c3)C(=O)N(Cc3ccccc3)C1=C[C@H](C(C)(C)C)O[C@@H]2C	.	.	-3	.	.	.	.
CCOC(=O)C1(C(=O)OCC)N=C(c2ccccc2)C=C1c1ccccc1	.	.	-5	.	.	.	.
COc1ccc(NC(=S)NNC(=O)COc2ccc(Cl)cc2Cl)cc1	4	0	3	10	5	.	.
CN1CCN(C(=S)NC(=O)/C=C/c2ccccc2)CC1	0	-2	8.3*	1	18	1	1
O=C(c1ccccc1)c1cnc(-c2ccc(Cl)cc2)s1	-1	2	14*	12	6	6	6.9*
O=C(NCc1ccccc1)[C@@H]1CCCN1C(=O)[C@H]1CCCN1C(=O)c1ccc(F)c(F)c1	.	.	0	.	.	.	.
CCC(=O)Nc1ccc2c(c1)ncn2-c1ccc(C)cc1	0	-1	8.6*	-5	-1	6	8.7*
COc1ccc(-n2nc(C(=O)NCC(=O)N3CCN(c4ccccn4)CC3)c3ccccc3c2=O)cc1	0	3	11*	-1	27	6	2
O=C1NC(=O)C2(C=C(c3ccccc3)C(O)(c3ccccc3)C2)N1 (stereo unspecified)	-2	0	8.2*	-1	-2	1	1
COc1ccc(-c2noc(C3CCCN(C(=O)NC4CCC(C)CC4)C3)n2)cc1 (stereo unspecified)	.	.	1	.	.	.	.
COc1ccc(OCc2ccc(/C=N\NC(=O)c3sccc3C)o2)cc1	0	-4	8.5*	11	9	9.4*	2
Cc1nn(-c2ccccc2)c2sc(C(=O)N3CCN(C(c4ccccc4)c4ccc(Cl)cc4)CC3)cc12 (stereo unspecified)	.	.	0	.	.	.	.
SMILES	MPTP inh	MC4R ag barr	SMARCA2 act	ATG4B inh	MC4R antag cAMP	SMARCA2 act conf	VP16 Luc act
O=C(NCCc1ccccc1)NC1CCCCC1	-2	0	11*	6	0	9.0*	7.7*
CCCCOc1ccc(C(=O)NC2CCCCN(Cc3ccc(Cl)cc3)C2=O)cc1 (stereo unspecified)	.	.	-2	.	.	.	.
Cc1cccc(C)c1NC(=O)C1(C)CN(S(C)(=O)=O)CC(=O)N1CCc1ccccc1F (stereo unspecified)	-1	.	-6	.	.	.	.
O=c1c2ccccc2oc2cc(C#Cc3ccccn3)ccc12	0	1	8.0*	-3	8	3	9.6*
O=C(Nc1ccc2c(c1)OCO2)N1CCN(Cc2ccco2)CC1	1	-1	11*	-4	-1	0	12*
COc1cc(/C=N/n2cnnc2)ccc1OCc1ccccc1	0	-1	8.1*	-8	-1	5	0
O=C(Nc1ccc(F)cc1)c1ccc2[nH]c(=O)c(=O)[nH]c2c1	-1	0	8.5*	-6	-3	0	0
Cc1ccccc1S(=O)Cc1ccc(C(=O)NCCCN2CCCCC2)o1 (stereo unspecified)	-2	-1	12*	0	7	-6	0
Cc1ccc(O)c(C(C)c2c[nH]c3ccccc23)c1 (stereo unspecified)	.	.	0	.	.	.	.
Cc1sc2nc(C3CC3)nc(N3CCN(S(=O)(=O)c4ccc(F)cc4)CC3)c2c1C	1	7	4	14	17	.	.
COc1ccc2c(c1[N+](=O)[O-])CCC/C2=N/OC(=O)c1ccccc1SC	-1	1	4	-7	-3	.	.
O=C(Oc1ccccc1Cl)c1ccc(-n2cncn2)nc1	1	-1	8.2*	4	24	-4	0
CNc1cc(C)nc(N2CCOCC2)n1	2	3	8.7*	-10	17	-1	1
Cc1[nH]n(-c2cccc3ccccc23)c(=O)c1/C=N/c1sc2c(c1C#N)CCC2	0	-1	-1	1	5	.	.
COC(=O)C1=C(C)N(C)C(=NCc2cccc(C(F)(F)F)c2)NC1c1ccccc1 (stereo unspecified)	.	.	-1	.	.	.	.
Cc1cccc(NC(=S)NNC(=S)NCc2ccccc2)c1	42	-1	2	-2	-6	.	.
CNc1cccc(-c2ccc(C(=O)N3CCOCC3)cc2)n1	0	1	10*	.	14	8	0
N#CCC[C@H]1CC[C@]2(CCCN(Cc3ccc(Br)cc3)C2)O1	.	.	-3	.	.	.	.
CCCCN(C(=O)Cc1cccs1)c1nnc(-c2cccnc2)s1	22	-1	11*	2	12	7.9*	5.5*
COc1ccc(CN2CCC(CNC(=O)NC(C)C)CC2)cc1	.	.	-4	.	.	.	.
